MrgX1 PAM = human MrgX1 positive allosteric modulation, primary screen; Q96LB2; MrgX1-HEK293, Fluo-4 calcium flux, FDSS; active compounds read high; B-score at 10 µM; 310,000 tested, 0.63% active; AID 588675;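 active means plate-corrected calcium response at least 3 library SD above typical, normal starting fluorescence, not activating the receptor alone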;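 further: compound read alongside a low EC10 to EC30 dose of BAM8-22 agonist; peak minus trough fluorescence over baseline measured at the second addition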
Target sequence (Q96LB2 whole entry, looked up): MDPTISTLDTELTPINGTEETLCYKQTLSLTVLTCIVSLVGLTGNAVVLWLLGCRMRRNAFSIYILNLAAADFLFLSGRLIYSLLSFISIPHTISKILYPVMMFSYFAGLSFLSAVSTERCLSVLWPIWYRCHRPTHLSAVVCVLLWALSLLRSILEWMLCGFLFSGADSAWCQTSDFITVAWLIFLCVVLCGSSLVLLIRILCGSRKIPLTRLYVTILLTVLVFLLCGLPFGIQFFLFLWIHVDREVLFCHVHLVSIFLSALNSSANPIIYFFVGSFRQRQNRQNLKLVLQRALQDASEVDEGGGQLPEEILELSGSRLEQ
MrgX1 ag = activates human MrgX1 receptor signaling; Q96LB2; MrgX1-HEK293 cells, Fluo-4 calcium fluorescence, agonist mode; active compounds read high; B-score at 10 µM; 310,000 tested, 0.44% active; AID 588627;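 active means calcium response B-score plate-corrected fluorescence ratio at least 3 library SD, with starting fluorescence B-score inside 5 SD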
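Assay system: MrgX1-expressing HEK293 cells / Amount: fifteen thousand cells per well / Doses: test compound in the initial addition of three / Timing: cells plated overnight, dye loaded 0.5 h 37 °C, 0.5 h room temperature / Technique: kinetic calcium dye fluorescence, Fluo-4 NW / Control set: positive and negative controls per plate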
MrgX1 antagonist = blocks BAM8-22 activation of human MrgX1 receptor | AID 588676 | B-score at 10 µM | 310,000 tested, 1.3% active | MRGX1-HEK293 calcium flux, Fluo-4, BAM8-22 antagonism; active compounds read low;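 active means calcium-response B-score plate-corrected more than 3 library SD below zero, starting fluorescence within 5 deviations, no agonist response on first addition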;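 further: peak minus trough fluorescence over baseline after final BAM8-22 challenge near maximal dose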
RGS4 inh = inhibitors of human RGS4; 310,000 tested, 0.45% active; P49798; B-score at 10 µM; HEK293 M3R/RGS4 inducible, Fluo-4 calcium flux; active compounds read high; triggered by carbachol at its EC20;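 active means B-score, a plate-corrected calcium signal, over three deviations above library mean, with baseline fluorescence within five deviations of library mean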;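 further: RGS4 expression induced by doxycycline in cells with stable M3 receptor; B-score is computed from the integrated fluorescence ratio over baseline after carbachol; higher B-score means a larger calcium signal and so more RGS4 inhibition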
Target sequence (P49798 whole entry, looked up): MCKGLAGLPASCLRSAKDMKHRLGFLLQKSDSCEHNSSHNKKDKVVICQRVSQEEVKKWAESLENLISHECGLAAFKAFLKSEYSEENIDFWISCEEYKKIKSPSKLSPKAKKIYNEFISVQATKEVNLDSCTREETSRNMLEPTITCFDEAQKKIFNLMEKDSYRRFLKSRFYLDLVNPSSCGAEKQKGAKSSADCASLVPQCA
RGS4 pot = RGS4 potentiation or activation | HEK293 M3R/inducible RGS4, carbachol calcium flux Fluo4; active compounds read low | B-score at 10 µM | 310,000 tested, 0.92% active;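 active means B-score of the integrated calcium signal more than 4 SD below the library mean, with starting fluorescence not abnormally high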;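 further: negative B-score means reduced calcium response which marks RGS4 activation or potentiation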
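Also added: carbachol at ECmax as muscarinic agonist stimulus; Assay system: HEK293 cells with stable M3R and inducible RGS4; Timing: overnight RGS4 induction, 30 min dye load 37 °C, 20 min compound RT; Measured by: Fluo4-AM (2 µM) calcium-flux fluorescence, kinetic read.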
MrgX1 antag conf = reconfirmed antagonist of human MrgX1 receptor signaling; shares compounds with MrgX1 antagonist; MrgX1-HEK293, BAM8-22 calcium flux, Fluo-4; active compounds read low; remaining BAM8-22 calcium response % of control (active compounds read low), % at 10 µM; 2,300 tested, 19% active;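 active means remaining agonist calcium response no higher than 100% minus 3 SD of agonist-only control wells, with starting fluorescence near control levels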;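 further: agonist BAM8-22 given at a near maximal EC90 to ECmax level; peak minus minimum fluorescence divided by baseline after agonist addition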
HEK293 Ca flux = MrgX1 antagonist counter-screen hit in parental HEK293 cells | shares compounds with MrgX1 antagonist | Fluo-4 calcium fluorescence, FDSS | fluorescence ratio F(max-min)/F0 at 10 µM | 4,000 tested, 2% active;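 active means duplicate-averaged calcium fluorescence ratio at least three times the standard deviation of buffer wells, a nonspecific response in parental cells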
HEK293 Ca counter = counter-screen for MrgX1 allosteric activators: effect in parental HEK293 cells. shares compounds with MrgX1 antagonist. parental HEK293 calcium flux, Fluo-4 fluorescence ratio; active compounds read high. fluorescence ratio F(max-min)/F0 at 10 µM. 4,000 tested, 0.4% active;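 active means calcium fluorescence ratio, averaged over duplicates, at least 3 SD of the buffer-well ratio, meaning a nonspecific response in receptor-free cells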;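 further: untransfected parental HEK293 lacking MrgX1 used as counterscreen for MrgX1 allosteric activators; fluorescence change taken during the second addition on a kinetic imager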
HEK293 Ca cntr2 = activity in parental HEK293 cells lacking MrgX1 receptor | Fluo-4 calcium fluorescence (FDSS); active compounds read high | fluorescence ratio F(max-min)/F0 at 10 µM | shares compounds with MrgX1 antagonist | 4,000 tested, 8.7% active;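 active means calcium fluorescence ratio at least three times the spread of buffer wells, meaning a non-specific response in parental cells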
Numbers without * were called inactive; i = inactive; . = no result shown. Sampled rows, rich in hits. Any-hit rate of the full collection: about 3.5%.

SMILES	MrgX1 PAM	MrgX1 ag	MrgX1 antagonist	RGS4 inh	RGS4 pot	MrgX1 antag conf	HEK293 Ca flux	HEK293 Ca counter	HEK293 Ca cntr2
CCOC(=O)c1cnc2c(ccc3ccccc32)c1NCCCN(C)C	i	i	i	i	i	.	.	.	.
CCOC(=O)Cc1csc(N/N=C\c2ccc(N(C)C)cc2)n1	i	i	i	i	i	.	.	.	.
Cc1c(OCC(=O)NCC(O)c2ccccc2)ccc2c3c(c(=O)oc12)CCCC3 (configuration not stated)	i	i	i	i	i	.	.	.	.
Cc1ccc(NC(=O)c2sccc2C)cc1S(=O)(=O)N(C)C	i	i	-5.2*	i	i	i	i	i	i
COc1ccc(CONS(=O)(=O)c2ccc(NC(C)=O)cc2)cc1Cl	i	i	i	i	i	.	.	.	.
O=C(c1ccc(N2CCN(C(=O)c3cccc(F)c3)CC2)cc1)c1cccc(F)c1	i	i	-4.6*	i	i	i	i	i	i
CCCCNC(=O)c1onc(CSc2ccccn2)c1C(=O)NCCCC	i	i	i	i	i	.	.	.	.
CC(C)c1ccc(S(=O)(=O)N(C)C2(C)CCS(=O)(=O)C2)cc1 (configuration not stated)	i	i	i	i	i	.	.	.	.
O=C(CNS(=O)(=O)c1ccc([N+](=O)[O-])cc1)N/N=C/c1ccc(O)cc1O	i	i	-13*	i	i	40%*	i	63*	i
O=C1O/C(=C/c2ccccc2)N=C1c1ccccc1	i	i	-5*	i	i	i	i	i	i
Cc1c(CN2CCN(CC(C)C)C(CCO)C2)[nH]c2ccc(Cl)cc12 (configuration not stated)	i	i	i	i	i	.	.	.	.
CC(C)(C)c1csc(N/N=C/c2ccc(O)cc2)n1	i	i	i	i	i	.	.	.	.
CCN(CC)S(=O)(=O)c1ccc(OC(C)C)nc1	i	i	-5.9*	i	i	i	i	i	i
CC(C)(Oc1ccc(Cl)cc1)C(=O)NCC(c1ccco1)N1CCCCC1 (configuration not stated)	i	i	-4.8*	i	i	i	i	i	i
CCOC(=O)C(NC(=O)c1ccccc1)(Nc1nnc(C)s1)C(F)(F)F (configuration not stated)	i	i	-8.7*	i	i	i	i	i	i
CC(=O)C1=C(C)N2CCN=C2S1	i	i	i	i	i	.	.	.	.
CC1(c2nnc(-c3cccc(Cl)c3)o2)CC(c2cccc(Cl)c2)=NO1 (configuration not stated)	i	i	i	i	i	.	.	.	.
O=C(O)c1ccccc1CSc1ncn[nH]1	i	i	-8.3*	i	i	i	i	i	i
CNC(=O)c1c(NC(=O)c2ccc(N3C(=O)CCC3=O)cc2)sc2c1CCC(C)C2 (configuration not stated)	i	i	i	i	i	.	.	.	.
CCOC(=O)C1CCN(C(=O)c2sc3nc(-c4ccc(F)cc4)cn3c2C)CC1	i	i	-5.8*	i	i	i	i	i	i
C=C(C)Cn1c(=O)c2c(nc3n2CC(C)CN3Cc2ccccc2)n(C)c1=O (configuration not stated)	i	i	i	i	i	.	.	.	.
Cc1cc(C)c(NC(=O)c2ccc[n+](Cc3ccc([N+](=O)[O-])cc3)c2)c(C)c1	i	i	i	i	i	.	.	.	.
COc1cc([N+](=O)[O-])cc(/C=N/NC(=O)c2cc(C)nc3ccccc23)c1O	i	i	i	i	i	.	.	.	.
COc1ccc(OC)c(C(=O)NC(CC(N)=O)c2ccc(NCCN3CCCCC3)c([N+](=O)[O-])c2)c1 (configuration not stated)	i	i	i	i	i	.	.	.	.
COCCC1CCCCN1C(=O)c1cccc(OC2CCN(C3CCCC3)CC2)c1 (configuration not stated)	i	i	i	i	i	.	.	.	.
SMILES	MrgX1 PAM	MrgX1 ag	MrgX1 antagonist	RGS4 inh	RGS4 pot	MrgX1 antag conf	HEK293 Ca flux	HEK293 Ca counter	HEK293 Ca cntr2
CCC1Sc2ccccc2N(CC(=O)NC2CC2)C1=O (configuration not stated)	i	i	-7*	i	i	i	i	i	i
COc1ccc(Cl)cc1C(=O)NCC(c1ccco1)N1CCCC1 (configuration not stated)	i	i	-5.2*	i	i	i	i	i	i
COc1ccccc1NC(=O)c1oc2ccccc2c1NC(=O)c1ccco1	i	i	-5.2*	i	i	77%*	i	i	i
CCc1cccc(CC)c1NC(=O)CSc1nc2ccc(N3C(=O)C4C5C=CC(C5)C4C3=O)cc2s1 (configuration not stated)	i	i	-8.2*	i	i	i	i	i	i
O=C(Nc1cccc(O)c1)c1cc(S(=O)(=O)N2CCCC2)ccc1Cl	i	i	-5.1*	i	i	i	i	i	i
CCOC(=O)CN1C(=O)C(C)(C)Oc2ccc(C(=O)NC(C)(C)CC)cc21	i	i	-5.3*	i	i	i	i	i	i
CCn1c(C)c(C(C)=O)c(N2CCN(c3ccccc3)CC2)nc1=S	i	i	-8.9*	i	i	i	i	i	i
CN1CCC(OC(=O)c2cccc(Cl)c2)CC1	i	i	i	i	i	.	.	.	.
CC(=O)C1C(c2ccc(Cl)cc2)c2c(noc2C)CC1(C)O (configuration not stated)	i	i	i	i	i	.	.	.	.
CC1CCCC(C)N1S(=O)(=O)c1ccc(Cl)cc1 (configuration not stated)	i	i	i	i	i	.	.	.	.
CN(C)/C=N/c1nc(-c2ccc3c(c2)OCO3)cs1	i	i	-6.4*	i	i	i	i	i	i
COc1ccc(C(=O)NC(=S)N2CCOCC2)cc1[N+](=O)[O-]	i	i	i	i	i	.	.	.	.
COc1cccc(CNc2nc(SC)ncc2CO)c1	i	i	-4.8*	i	i	80%*	i	i	i
CCOC(=O)C(NC(=O)c1ccccc1)=C(C)C	i	i	-8.9*	i	i	i	i	i	i
COc1cc(C(=O)NC2=C(C#N)CCC2)cc(OC)c1OC	i	i	i	i	i	.	.	.	.
CCOc1ccccc1N(CC(=O)OC)S(C)(=O)=O	i	i	-6.2*	i	i	i	i	i	i

Screening data: PubChem, Johns Hopkins Ion Channel Center
